In brackets after ≈: the same amount, converted by molar mass.
Experiments:
[1] = system: HeLa; assay: Cytotoxicity against human HeLa cells assessed as cell survival after 72 hrs by MTT assay; format: functional, cell-based
Method in brief: (§1)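 Cells seeded (HeLa 2000, MDA-MB-453 3000, others 5000 per well), treated 24 h later (K562 after 2 h). Five double-diluted final concentrations, 200–12.5 μM, from 10 mM DMSO stocks, in RPMI-1640 with 10% FBS, pH 7.2, 72 h. MTT 4 h at 37 °C, SDS added, A570 read next day. Survival relative to medium control; IC50 from survival curves; triplicate; cisplatin positive control.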

[2] = system: A549; assay: Cytotoxicity against human A549 cells assessed as cell survival after 72 hrs by MTT assay; format: functional, cell-based; details: A549, 72 h; method in brief: as §1
[3] = Cytotoxicity against human Fem-X cells assessed as cell survival after 72 hrs by MTT assay; format: functional, cell-based; method in brief: as §1
[4] = system: K562; assay: Cytotoxicity against human K562 cells assessed as cell survival after 72 hrs by MTT assay; format: functional, cell-based; details: K562, 72 h; method in brief: as §1
[5] = system: MDA-MB-453; assay: Cytotoxicity against human MDA-MB-453 cells assessed as cell survival after 72 hrs by MTT assay; format: functional, cell-based; details: MDA-MB-453, 72 h; method in brief: as §1
[6] = system: MRC5; assay: Cytotoxicity against human MRC5 cells assessed as cell survival after 72 hrs by MTT assay; format: cell-based; details: MRC5, 72 h; method in brief: as §1
[7] = system: Staphylococcus aureus; assay: Antibacterial activity against Staphylococcus aureus ATCC 6538 after 24 hrs by microbroth double dilution method; format: functional; details: ATCC 6538, 24 h
Method in brief: (§2)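 Microbroth double dilution in Mueller Hinton broth; compound stock 10 mg/mL in DMSO serially halved across rows. Wells inoculated with 10 μL culture at 10^6 cells/mL, incubated 37 °C for 24 h. Amikacin row as positive control, DMSO row as negative control. MIC taken as lowest concentration inhibiting bacterial growth.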

[8] = system: Kocuria rhizophila; assay: Antibacterial activity against Kocuria rhizophila ATCC 9341 after 24 hrs by microbroth double dilution method; format: functional; details: ATCC 9341, 24 h; method in brief: as §2
[9] = system: Bacillus subtilis; assay: Antibacterial activity against Bacillus subtilis ATCC 6633 after 24 hrs by microbroth double dilution method; format: functional; details: ATCC 6633, 24 h; method in brief: as §2
[10] = system: Micrococcus luteus; assay: Antibacterial activity against Micrococcus luteus ATCC 4698 after 24 hrs by microbroth double dilution method; format: functional; details: ATCC 4698, 24 h; method in brief: as §2
[11] = system: Micrococcus flavus; assay: Antibacterial activity against Micrococcus flavus ATCC 10240 after 24 hrs by microbroth double dilution method; format: functional; details: ATCC 10240, 24 h; method in brief: as §2
[12] = system: Clostridium sporogenes; assay: Antibacterial activity against Clostridium sporogenes ATCC 19404 after 24 hrs by microbroth double dilution method; format: functional; details: ATCC 19404, 24 h; method in brief: as §2
[13] = system: Escherichia coli; assay: Antibacterial activity against Escherichia coli ATCC 25922 after 24 hrs by microbroth double dilution method; format: functional; details: ATCC 25922, 24 h; method in brief: as §2
[14] = system: Proteus hauseri; assay: Antibacterial activity against Proteus hauseri ATCC 13315 after 24 hrs by microbroth double dilution method; format: functional; details: ATCC 13315, 24 h; method in brief: as §2
[15] = system: Salmonella enterica; assay: Antibacterial activity against Salmonella enterica ATCC 13076 after 24 hrs by microbroth double dilution method; format: functional; details: ATCC 13076, 24 h; method in brief: as §2
[16] = system: Pseudomonas aeruginosa; assay: Antibacterial activity against Pseudomonas aeruginosa ATCC 9027 after 24 hrs by microbroth double dilution method; format: functional; details: ATCC 9027, 24 h; method in brief: as §2
[17] = system: Candida albicans; assay: Antifungal activity against Candida albicans ATCC 10231 after 24 hrs by microbroth double dilution method; format: functional; details: ATCC 10231, 24 h
[18] = system: Saccharomyces cerevisiae; assay: Antifungal activity against Saccharomyces cerevisiae ATCC 9763 after 24 hrs by microbroth double dilution method; format: functional; details: ATCC 9763, 24 h
[19] = system: Aspergillus brasiliensis; assay: Antifungal activity against Aspergillus brasiliensis ATCC 16404 after 24 hrs by microbroth double dilution method; format: functional; details: ATCC 16404, 24 h
[20] = system: Artemia salina; assay: Cytotoxicity in Brine shrimp assessed as nauplii mortality after 24 hrs; format: organism-based; details: in vivo
Method in brief: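 Artemia salina eggs hatched in aerated tap water with dried yeast at 18–20 °C under illumination for 48 h, and freshly hatched nauplii were used. Compounds in DMSO (0.01–1 mg) were added to 950 µL artificial seawater containing 10–20 nauplii, with 5% final DMSO. After 24 h under illumination at room temperature, dead and surviving nauplii were counted and statistically analysed.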

CC(C)(C)C1=CC(=O)C=C(NCC(=O)O)C1=O
IC50 [1]: 132 µM
IC50 [2]: > 200 µM
IC50 [3]: 34.3 µM
IC50 [4]: 85 µM
IC50 [5]: 171 µM
IC50 [6]: > 200 µM
MIC [7]: 662 µM (≈ 157 µg/mL)
MIC [8]: 2640 µM (≈ 626 µg/mL)
MIC [9]: 1320 µM (≈ 313 µg/mL)
MIC [10]: 662 µM (≈ 157 µg/mL)
MIC [11]: 2640 µM (≈ 626 µg/mL)
MIC [12]: 2640 µM (≈ 626 µg/mL)
MIC [13]: 662 µM (≈ 157 µg/mL)
MIC [14]: 2640 µM (≈ 626 µg/mL)
MIC [15]: 2640 µM (≈ 626 µg/mL)
MIC [16]: 662 µM (≈ 157 µg/mL)
MIC [17]: 662 µM (≈ 157 µg/mL)
MIC [18]: 662 µM (≈ 157 µg/mL)
MIC [19]: 2640 µM (≈ 626 µg/mL)
LC50 [20]: 197.4 ppm

CC(C)C[C@H](NC1=CC(=O)C=C(C(C)(C)C)C1=O)C(=O)O
IC50 [1]: 57.2 µM
IC50 [2]: 97.9 µM
IC50 [3]: 39.4 µM
IC50 [4]: 76.5 µM
IC50 [5]: 84.9 µM
IC50 [6]: > 200 µM
MIC [7]: 266 µM (≈ 78 µg/mL)
MIC [8]: 2130 µM (≈ 625 µg/mL)
MIC [9]: 2130 µM (≈ 625 µg/mL)
MIC [10]: 266 µM (≈ 78 µg/mL)
MIC [11]: 2130 µM (≈ 625 µg/mL)
MIC [12]: 2130 µM (≈ 625 µg/mL)
MIC [13]: 266 µM (≈ 78 µg/mL)
MIC [14]: 2130 µM (≈ 625 µg/mL)
MIC [15]: 2130 µM (≈ 625 µg/mL)
MIC [16]: 4260 µM (≈ 1250 µg/mL)
MIC [17]: 536 µM (≈ 157 µg/mL)
MIC [18]: 133 µM (≈ 39 µg/mL)
MIC [19]: 1070 µM (≈ 313 µg/mL)
LC50 [20]: 104.8 ppm

CC(C)(C)C1=CC(=O)C(N2CCC[C@H]2C(=O)O)=CC1=O
IC50 [1]: 44.9 µM
IC50 [2]: 186 µM
IC50 [3]: 87.3 µM
IC50 [4]: 49.2 µM
IC50 [5]: 67.2 µM
IC50 [6]: > 200 µM
MIC [7]: 567 µM (≈ 157 µg/mL)
MIC [8]: 2260 µM (≈ 626 µg/mL)
MIC [9]: 1130 µM (≈ 313 µg/mL)
MIC [10]: 567 µM (≈ 157 µg/mL)
MIC [11]: 2260 µM (≈ 626 µg/mL)
MIC [12]: 2260 µM (≈ 626 µg/mL)
MIC [13]: 567 µM (≈ 157 µg/mL)
MIC [14]: 2260 µM (≈ 626 µg/mL)
MIC [15]: 2260 µM (≈ 626 µg/mL)
MIC [16]: 2260 µM (≈ 626 µg/mL)
MIC [17]: 567 µM (≈ 157 µg/mL)
MIC [18]: 567 µM (≈ 157 µg/mL)
MIC [19]: 2260 µM (≈ 626 µg/mL)
LC50 [20]: 883.4 ppm

From ChEMBL document CHEMBL3627646, “Synthesis and biological activity of amino acid derivatives of avarone and its model compound” (Bioorg Med Chem, 2015)
